pIC50: −log10 of the molar value. Activity calls are given as the source filed them.
How the values were obtained:
[1] = target: T1, Pituitary adenylate cyclase-activating polypeptide type I receptor (Homo sapiens, UniProt P41586); experiment: Antagonist activity at PAC1 receptor (unknown origin) expressed in CHO cells assessed as inhibition of PACAP-induced inhibition of CREB phosphorylation preincubated for 30 mins followed by PACAP stimulation and measured after 30 mins by Western blot analysis; assay type: cell-based; conditions: for inhibition: filed as antagonist, time 60.0 min
Summary of the method: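 PAC1/CHO cells seeded at 1×10^5 cells/well and grown 48 h, then pretreated 30 min with agent over 10 pM to 10 nM (vehicle 0.1% DMSO). Stimulated with PACAP 1 nM for 30 min. Western blot of 20 µg lysate for phospho-CREB (Ser133) and total CREB, with pCREB normalised to total CREB. IC50 taken from the dose series. n = 3-5.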

Mus musculus [2] = species: Mus musculus; experiment: Antiallodynic activity in PACAP-induced mechanical allodynia ddy mouse model assessed as increase in ipsilateral paw withdrawal threshold at 100 pmol, it; assay type: functional, organism-based
Summary of the method: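 Male ddY mice, 6 weeks old at start. Agent 100 pmol co-injected i.t. with PACAP 100 pmol in 5 µl by lumbar (L5/L6) puncture; diluted in PBS or ACSF. Hind-paw 50% withdrawal threshold measured with von Frey hairs by the up-down method. n = 6, compared with vehicle.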

Mus musculus [3] = experiment: Antiallodynic activity in ddy mouse model of spinal nerve ligation-induced neuropathic pain assessed as […] at 100 pmol, it administered as single dose measured up to 24 hrs; assay type: functional, organism-based; conditions: time hrs <=24
[4] = Effect on nociception on contralateral paw in ddy mouse model of spinal nerve ligation-induced neuropathic pain at 100 pmol, it administered as single dose measured up to 24 hrs; assay type: ADME; conditions: in vivo, icv_or_intrathecal
[5] = Effect on nociception on contralateral paw in ddy mouse model of spinal nerve ligation-induced neuropathic pain at 30 mg/kg, po administered as single dose measured up to 24 hrs; assay type: ADME, organism-based; conditions: in vivo
Summary of the method: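 Spinal nerve ligation performed in male ddY mice. On day 14 after SNL, a single oral dose of 30 mg/kg given. Ipsilateral and contralateral hind-paw 50% gram thresholds measured by von Frey up-down method at serial times after dosing. n = 6 per group, compared with vehicle.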

[6] = target: T1, Pituitary adenylate cyclase-activating polypeptide type I receptor; experiment: Antagonist activity at PAC1 receptor (unknown origin) expressed in CHO cells assessed as inhibition of PACAP-induced inhibition of CREB phosphorylation at 1 nM preincubated for 30 mins followed by PACAP stimulation and measured after 30 mins by Western blot analysis relative to control; values are per cent of control; conditions: time 60.0 min
Target sequence in this assay (P41586 21-468 limits assumed): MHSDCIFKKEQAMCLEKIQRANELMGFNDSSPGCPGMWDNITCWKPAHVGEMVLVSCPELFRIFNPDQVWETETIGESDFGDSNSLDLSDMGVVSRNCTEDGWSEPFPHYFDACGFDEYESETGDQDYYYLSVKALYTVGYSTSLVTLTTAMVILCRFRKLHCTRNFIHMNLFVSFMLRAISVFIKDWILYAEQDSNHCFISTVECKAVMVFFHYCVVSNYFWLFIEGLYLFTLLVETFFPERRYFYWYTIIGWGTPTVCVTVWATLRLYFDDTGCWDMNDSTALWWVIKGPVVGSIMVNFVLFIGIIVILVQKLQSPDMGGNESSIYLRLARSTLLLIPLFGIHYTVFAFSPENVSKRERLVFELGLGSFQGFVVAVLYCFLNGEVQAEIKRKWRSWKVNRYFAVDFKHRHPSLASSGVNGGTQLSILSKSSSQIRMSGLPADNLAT

Row | pIC50 [1] | inhibition [1] | residual activity [6] [%] | SMILES | Activity (Mus musculus [2]) | Activity (Mus musculus [3]) | Activity [4] | Activity [5]
1 | > 11.00 | Dose-dependent effect | 11.9 | O=C(NCCc1c[nH]cn1)C1CC(=O)N(c2n[nH]c3c(Cl)cccc23)C1 (centres undefined) | Active | Active | Non-Toxic | Non-Toxic
2 | 9.74 | Dose-dependent effect | 30.6 | O=C(NCCc1c[nH]cn1)C1CC(=O)N(c2n[nH]c3ccccc23)C1 (centres undefined) | Active | Active | Non-Toxic | Non-Toxic
